# In ChEMBL document CHEMBL5724801, “EUbOPEN Chemogenomics Library - Multiplex” (2024):
# Several values for one entry are separate records, joined by “and”; a condition that tells them apart may be missing. Equal values may be shown once.
# System: U2OS
# Assay: Multiplex assay against U2OS
# Format: toxicity, cell-based
# Settings: human
# How it was run: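 Imaging took place on a CQ1 microscope at 37°C and 5% CO2 once compound had been added to live cells stained at seeding with Hoechst33342, BioTracker Green Microtubule Cytoskeleton Dye, MitoTracker Red and Annexin V Alexa Fluor 680. CellPathfinder machine-learning gating classed cells as Hoechst high-intensity objects or normal cells, classed normal cells as having healthy, pyknosed or fragmented nuclei, and classed pyknosed cells as mitotic or apoptotic. Tubulin, mitochondrial-mass and membrane-permeability phenotypes are per cents of the healthy-nucleus cells.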
# [1] = 12 h, 1 µM, compound concentration 1 uM
# [2] = 12 h, 10 µM, compound concentration 10 uM
# [3] = 24 h, 1 µM, compound concentration 1 uM
# [4] = 24 h, 10 µM, compound concentration 10 uM
# [5] = 48 h, 1 µM, compound concentration 1 uM
# [6] = 48 h, 10 µM, compound concentration 10 uM
smiles,measurement,setting,value
CCCCC[C@H](O)/C=C/[C@H]1[C@H](O)CC(=O)[C@@H]1CCCCCCC(=O)O [ALPROSTADIL],Population Apoptotic (%),[1],100% and 77%
same,Population Fragmented Nuclei (%),[1],31% and 11%
same,Population Healthy Nuclei (%),[1],62% and 81%
same,Population Hoechst High Intensity Objects (%),[1],1% and 0%
same,Population Membrane Permeable-Phenotype (%),[1],4% and 9%
same,Population Mitochondria Different-Phenotype (%),[1],2% and 5%
same,Population Mitotic Cells (%),[1],0% and 22%
same,Population Normal (%),[1],98% and 100%
same,Population Pyknosed Nuclei (%),[1],6%
same,Population Tubulin-Different-Phenotype (%),[1],2% and 6%
same,Total Cell Count,[1],219 and 132
same,Population Apoptotic (%),[2],71% and 77%
same,Population Fragmented Nuclei (%),[2],23% and 15%
same,Population Healthy Nuclei (%),[2],69% and 75%
same,Population Hoechst High Intensity Objects (%),[2],1% and 2%
same,Population Membrane Permeable-Phenotype (%),[2],1% and 5%
same,Population Mitochondria Different-Phenotype (%),[2],0% and 3%
same,Population Mitotic Cells (%),[2],28% and 22%
same,Population Normal (%),[2],98% and 97%
same,Population Pyknosed Nuclei (%),[2],6% and 8%
same,Population Tubulin-Different-Phenotype (%),[2],0% and 5%
same,Total Cell Count,[2],222 and 104
same,Population Apoptotic (%),[3],91% and 87%
same,Population Fragmented Nuclei (%),[3],25% and 14%
same,Population Healthy Nuclei (%),[3],65% and 75%
same,Population Hoechst High Intensity Objects (%),[3],1% and 0%
same,Population Membrane Permeable-Phenotype (%),[3],5% and 8%
same,Population Mitochondria Different-Phenotype (%),[3],2% and 4%
same,Population Mitotic Cells (%),[3],8% and 12%
same,Population Normal (%),[3],98% and 99%
same,Population Pyknosed Nuclei (%),[3],9%
same,Population Tubulin-Different-Phenotype (%),[3],3%
same,Total Cell Count,[3],263 and 166
same,Population Apoptotic (%),[4],94% and 100%
same,Population Fragmented Nuclei (%),[4],19% and 12%
same,Population Healthy Nuclei (%),[4],74% and 76%
same,Population Hoechst High Intensity Objects (%),[4],1% and 0%
same,Population Membrane Permeable-Phenotype (%),[4],5% and 4%
same,Population Mitochondria Different-Phenotype (%),[4],0% and 2%
same,Population Mitotic Cells (%),[4],5% and 0%
same,Population Normal (%),[4],98% and 99%
same,Population Pyknosed Nuclei (%),[4],6% and 10%
same,Population Tubulin-Different-Phenotype (%),[4],3% and 1%
same,Total Cell Count,[4],271 and 131
same,Population Apoptotic (%),[5],87% and 95%
same,Population Fragmented Nuclei (%),[5],22% and 18%
same,Population Healthy Nuclei (%),[5],68% and 71%
same,Population Hoechst High Intensity Objects (%),[5],2% and 3%
same,Population Membrane Permeable-Phenotype (%),[5],4% and 6%
same,Population Mitochondria Different-Phenotype (%),[5],2% and 5%
same,Population Mitotic Cells (%),[5],12% and 4%
same,Population Normal (%),[5],97% and 96%
same,Population Pyknosed Nuclei (%),[5],9%
same,Population Tubulin-Different-Phenotype (%),[5],2% and 6%
same,Total Cell Count,[5],367 and 236
same,Population Apoptotic (%),[6],88% and 100%
same,Population Fragmented Nuclei (%),[6],13% and 11%
same,Population Healthy Nuclei (%),[6],76% and 77%
same,Population Hoechst High Intensity Objects (%),[6],0% and 2%
same,Population Membrane Permeable-Phenotype (%),[6],4% and 6%
same,Population Mitochondria Different-Phenotype (%),[6],0% and 1%
same,Population Mitotic Cells (%),[6],11% and 0%
same,Population Normal (%),[6],99% and 97%
same,Population Pyknosed Nuclei (%),[6],10%
same,Population Tubulin-Different-Phenotype (%),[6],3% and 4%
same,Total Cell Count,[6],362 and 165
COC(c1ccccc1)(c1ccccc1)[C@H](Oc1nc(C)cc(C)n1)C(=O)O [AMBRISENTAN],Population Apoptotic (%),[1],95% and 100%
same,Population Fragmented Nuclei (%),[1],26% and 21%
same,Population Healthy Nuclei (%),[1],62% and 72%
same,Population Hoechst High Intensity Objects (%),[1],2%
same,Population Membrane Permeable-Phenotype (%),[1],3% and 8%
same,Population Mitochondria Different-Phenotype (%),[1],0% and 3%
same,Population Mitotic Cells (%),[1],4% and 0%
same,Population Normal (%),[1],97%
same,Population Pyknosed Nuclei (%),[1],10% and 5%
same,Population Tubulin-Different-Phenotype (%),[1],1%
same,Total Cell Count,[1],209 and 87
same,Population Apoptotic (%),[2],61% and 100%
same,Population Fragmented Nuclei (%),[2],28% and 19%
same,Population Healthy Nuclei (%),[2],63% and 72%
same,Population Hoechst High Intensity Objects (%),[2],2% and 0%
same,Population Membrane Permeable-Phenotype (%),[2],4%
same,Population Mitochondria Different-Phenotype (%),[2],2% and 0%
same,Population Normal (%),[2],97% and 99%
same,Population Pyknosed Nuclei (%),[2],7%
same,Population Tubulin-Different-Phenotype (%),[2],1% and 0%
same,Total Cell Count,[2],232 and 104
same,Population Apoptotic (%),[3],95% and 100%
same,Population Fragmented Nuclei (%),[3],27% and 23%
same,Population Healthy Nuclei (%),[3],63% and 66%
same,Population Hoechst High Intensity Objects (%),[3],0%
same,Population Membrane Permeable-Phenotype (%),[3],4% and 1%
same,Population Mitochondria Different-Phenotype (%),[3],1% and 2%
same,Population Mitotic Cells (%),[3],4% and 0%
same,Population Normal (%),[3],99%
same,Population Pyknosed Nuclei (%),[3],8% and 10%
same,Population Tubulin-Different-Phenotype (%),[3],1%
same,Total Cell Count,[3],248 and 111
same,Population Apoptotic (%),[4],84% and 80%
same,Population Fragmented Nuclei (%),[4],25% and 13%
same,Population Healthy Nuclei (%),[4],65% and 77%
same,Population Hoechst High Intensity Objects (%),[4],1% and 0%
same,Population Membrane Permeable-Phenotype (%),[4],7%
same,Population Mitochondria Different-Phenotype (%),[4],2%
same,Population Mitotic Cells (%),[4],16% and 20%
same,Population Normal (%),[4],98% and 100%
same,Population Pyknosed Nuclei (%),[4],9% and 8%
same,Population Tubulin-Different-Phenotype (%),[4],3% and 5%
same,Total Cell Count,[4],273 and 115
same,Population Apoptotic (%),[5],89% and 93%
same,Population Fragmented Nuclei (%),[5],17%
same,Population Healthy Nuclei (%),[5],70% and 72%
same,Population Hoechst High Intensity Objects (%),[5],2%
same,Population Membrane Permeable-Phenotype (%),[5],2% and 0%
same,Population Mitochondria Different-Phenotype (%),[5],1%
same,Population Mitotic Cells (%),[5],10% and 6%
same,Population Normal (%),[5],97%
same,Population Pyknosed Nuclei (%),[5],11% and 10%
same,Population Tubulin-Different-Phenotype (%),[5],0%
same,Total Cell Count,[5],333 and 151
same,Population Apoptotic (%),[6],87% and 81%
same,Population Fragmented Nuclei (%),[6],21% and 13%
same,Population Healthy Nuclei (%),[6],68% and 79%
same,Population Hoechst High Intensity Objects (%),[6],3% and 0%
same,Population Membrane Permeable-Phenotype (%),[6],4% and 2%
same,Population Mitochondria Different-Phenotype (%),[6],2% and 0%
same,Population Mitotic Cells (%),[6],12% and 18%
same,Population Normal (%),[6],96% and 100%
same,Population Pyknosed Nuclei (%),[6],10% and 6%
same,Population Tubulin-Different-Phenotype (%),[6],3% and 2%
same,Total Cell Count,[6],388 and 174
